Bioassay records deposited in PubChem BioAssay by several laboratories.
Shown are actives, neighbours in structure and some others; about 4.2% of the full set was active somewhere.
KCC2 mod – KCC2 (human) Cl- transport modulation | Q9H2X9 | KCC2 cells, thallium flux FluoZin-2 fluorescence | B-score of Tl+ flux slope (higher = more flux/activation; lower = inhibition) at 10 µM | hit rate 2.2% among 190,000;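 active = thallium flux slope and its plate-corrected score both differing from the plate sample mean at a set confidence after two filtering rounds, in either direction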;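 also: slope of fluorescence scaled to starting intensity during 10 to 20 s after thallium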
Target sequence (Q9H2X9 whole entry, looked up): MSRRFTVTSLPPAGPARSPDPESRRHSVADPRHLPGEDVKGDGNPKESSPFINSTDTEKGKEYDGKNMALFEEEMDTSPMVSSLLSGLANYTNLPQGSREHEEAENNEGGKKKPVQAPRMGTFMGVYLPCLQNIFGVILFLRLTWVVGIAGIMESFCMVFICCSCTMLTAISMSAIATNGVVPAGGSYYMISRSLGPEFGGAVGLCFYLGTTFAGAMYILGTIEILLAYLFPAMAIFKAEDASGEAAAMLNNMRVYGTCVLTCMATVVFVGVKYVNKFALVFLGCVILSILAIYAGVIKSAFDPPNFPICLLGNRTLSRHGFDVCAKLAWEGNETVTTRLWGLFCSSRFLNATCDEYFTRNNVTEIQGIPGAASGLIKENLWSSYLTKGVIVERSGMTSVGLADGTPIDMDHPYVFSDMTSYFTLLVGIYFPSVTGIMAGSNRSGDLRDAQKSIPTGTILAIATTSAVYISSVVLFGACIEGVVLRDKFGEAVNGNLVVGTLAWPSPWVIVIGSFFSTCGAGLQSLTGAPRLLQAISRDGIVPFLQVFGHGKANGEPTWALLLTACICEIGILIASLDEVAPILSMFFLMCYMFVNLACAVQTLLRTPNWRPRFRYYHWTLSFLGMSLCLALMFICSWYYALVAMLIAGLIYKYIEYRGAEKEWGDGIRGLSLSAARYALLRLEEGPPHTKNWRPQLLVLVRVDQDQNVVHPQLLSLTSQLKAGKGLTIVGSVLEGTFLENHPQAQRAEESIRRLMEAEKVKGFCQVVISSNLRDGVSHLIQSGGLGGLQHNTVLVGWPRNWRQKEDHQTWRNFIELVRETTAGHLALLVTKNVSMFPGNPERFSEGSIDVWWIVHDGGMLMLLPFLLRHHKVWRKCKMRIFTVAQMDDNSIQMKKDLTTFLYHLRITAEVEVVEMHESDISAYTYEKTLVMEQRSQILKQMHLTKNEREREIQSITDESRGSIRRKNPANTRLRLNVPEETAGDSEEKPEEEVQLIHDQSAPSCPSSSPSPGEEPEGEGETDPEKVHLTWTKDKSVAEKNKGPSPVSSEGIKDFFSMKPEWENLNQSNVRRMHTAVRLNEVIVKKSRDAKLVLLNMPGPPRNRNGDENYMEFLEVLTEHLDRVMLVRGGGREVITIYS
Insulin prom up – MIN6 insulin promoter up-regulation | hit rate 0.3% among 190,000 | MIN6 insulin promoter-GFP reporter, high-content imaging; active compounds read high | z-score at 5 µM;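 active = z-score above 3 at 5 µM with at least 500 cells counted in the well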
Autophagy HCS – autophagy modulation, high-content screen. hit rate 0.98% among 190,000. MEF GFP-LC3 puncta imaging; test concentration mostly 10 µM. calls only at 10 µM (by protocol);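 active = percentage of spot-positive cells more than 3 SD above its plate mean, without a fluorescence outlier flag or 80% toxicity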;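 also: spot-positive cell cutoff set from DMSO-treated cells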
SKKanGAS inh – SKKanGAS growth inhibition; S. pyogenes SKKanGAS, kanamycin growth, BacTiter-Glo, 6 h; inhibition, % at 7.5 µM; hit rate 1.3% among 300,000; AID 1662;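 active = mean replicate score, as percent of positive control median, at least 50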;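 also: strain carries kanamycin resistance gene driven by streptokinase promoter and grows in 40 µg/ml kanamycin; loss of luminescence reflects streptokinase promoter inhibition or plain growth inhibition; 0% = median of DMSO wells and 100% = positive control at its reference dose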
Rad51 HR inh – Rad51 (human) homologous recombination inhibition; hit rate 0.085% among 200,000; hRad51 DNA strand exchange, fluorescence dequenching; inhibition, % at 10 µM; Q06609;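 active = inhibition above 40% at the single screening dose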;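 also: 0% = DMSO control wells and 100% = blanks with heterologous ssDNA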
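System: hRad51 filaments on single-stranded DNA; reagent: Fluorescein- and BHQ1-tagged 47-mer duplex; compound dosing: one concentration, 10 µM final; timing: filaments 15 min 37 °C, then compound 30 min; measured by: fluorescein emission 520 nm, excitation 485 nm; benchmarks: per-plate controls and blanks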
WT yeast gro inh – growth inhibition of WT yeast, mitochondrial fusion screen | hit rate 2.1% among 190,000 | mitochondrial fusion phenotypic screen, WT strain | inhibition, % at 10 µM; in the data active = inhibition above about 58%; tested in S. cerevisiae
Starred values were filed as active, the others as inactive; i = inactive; · = no result given; + = active, no number.

SMILES	KCC2 mod	Insulin prom up	Autophagy HCS	SKKanGAS inh	Rad51 HR inh	WT yeast gro inh
CCCN(CCC)S(=O)(=O)c1cc2c3c(c1)CCN3C(=O)CC2	·	·	·	-2	·	·
c1cc2c(cc1C1CCCCC1)c1c3n2CCN=C3CCC1	-0.54	·	i	29	-8	93*
Cc1cc(C)n(-c2nc3c(c(=O)[nH]c(=O)n3C)n2CC(O)COc2ccc(Cl)cc2Cl)n1 (stereo not drawn)	-0.39	0.09	+	-4	0	2
O=C(CCc1ccccc1)NNC(=O)c1ccc(Cl)cc1	·	·	·	-2	·	·
CC(=O)Nc1ccc(S(=O)(=O)Nc2ccc(=O)n(Cc3ccc(Cl)c(Cl)c3)c2)cc1	1.4	-0.71	i	7	5	-14
CC1CCN(c2nc(-c3cccnc3)nc3scc(-c4ccccc4)c23)CC1	0.95	0.26	i	75*	·	60*
N#Cc1c(C(F)(F)F)cc(-c2ccc(Cl)c(Cl)c2)nc1SCCN1CCOCC1	·	-0.4	i	5	·	-4
CCCCc1ccc(N/C(N)=N/c2nc(C)cc(C)n2)cc1	-3.7	-0.23	·	3	-1	·
Fc1ccc(CSc2nc3ccccc3[nH]2)c2ccccc12	0.025	0.69	i	50*	7	86
O=C(c1cc(-c2ccncc2)nc2ccccc12)N1CCN(c2ccccc2O)CC1	·	·	·	14	·	·
CCOC(=O)C1=C(C)NC2=C(C(=O)CC(c3cccs3)C2)C1c1cccs1 (stereo not drawn)	-1.5	-0.31	+	5	-3	2
COc1ccc(CCN2CC(C(=O)Nc3cccc(C(C)=O)c3)CC2=O)cc1OC (stereo not drawn)	0.32	0.09	+	-14	-4	18
Cc1ccc(NC(=O)CCNCc2ccco2)cc1S(=O)(=O)N(C)C	0.048	0.39	i	0	·	1
Cn1c(-c2sc3ccccc3c2Cl)n[nH]c1=S	13*	·	i	5	2	50
O=C(O)c1c(Cl)nc2ccccn12	0.55	0.1	i	-20	-3	5
O=C1CC(=O)Nc2cc(S(=O)(=O)Nc3cccc(C(F)(F)F)c3)ccc2N1	·	·	·	-3	·	·
Cc1cc(/C=N/n2cnnc2)c(C)n1-c1ccc(Cl)cc1	-0.098	0.35	i	-1	13	49
CCCOC(=S)NC(=O)c1sc2ccccc2c1Cl	60*	-0.04	i	0	7	8
CC(NS(=O)(=O)c1ccccc1Cl)C1CC2CCC1C2 (stereo not drawn)	·	·	·	5	·	·
CCOc1ncccc1C(=O)OCC(=O)N(CC)c1ccccc1	-0.3	0.11	+	-2	9	-12
COc1cccc(N2CCN(C(=O)c3cc4c(=O)n(Cc5ccccc5)ccc4nc3C)CC2)c1	·	·	·	-5	·	·
CCCn1c(Nc2cccc(OC)c2)nc2ccccc21	·	·	·	1	·	·
CCOC(=S)NC(=O)c1sc2ccccc2c1Cl	74*	-0.27	i	-9	-3	-14
Cc1c(-c2ccccc2)[n+](=O)c2c(n1[O-])CCCC2	0.4	0.23	·	-1	8	·
C/C(=N\NC(=O)C(=O)Nc1c(C)n(C)n(-c2ccccc2)c1=O)c1ccncc1	0.74	-0.19	·	-6	6	·
SMILES	KCC2 mod	Insulin prom up	Autophagy HCS	SKKanGAS inh	Rad51 HR inh	WT yeast gro inh
CC1(C)[C@@H](O)CC[C@]2(C)C3C(O)C=C4[C@H]5C[C@@](C)(CO)CC[C@]5(C)CC[C@]4(C)[C@]3(C)CC[C@@H]12 (stereo partly drawn)	-0.43	0.52	·	99*	-10	·
COC(=O)CSc1nc2ccc(NC(=O)c3ccccc3C(=O)N3CCOCC3)cc2s1	-0.23	0.56	i	-12	-2	-11
O=C1N/C(=C/c2cccs2)C(=O)N1Cc1ccccc1F	0.43	0.47	i	1	3	-1
COc1ccccc1/C=C/C=N/N1CCN(Cc2ccc(Cl)cc2)CC1	-0.17	-0.1	i	-2	8	42
C/C(N)=C(/C#N)C(=O)COC(=O)CCCNC(=O)c1ccc(Cl)cc1	1.5	-0.13	i	15	17	-6
O=c1ccccn1Cc1c(Cl)cccc1Cl	0.0036	·	i	-7	·	73*
COc1cccc(NC(=S)NCCC(c2ccccc2)c2ccccc2)c1	0.63	-1.1	i	21	·	76*
Cn1c(O)c(/C=N/Nc2ccccc2)c(=O)n(C)c1=O	0.19	-0.29	i	-9	2	67*
CC1CCN(c2ccccc2NC(=O)c2ccc(Br)o2)CC1	·	·	·	88*	·	·
O=C(Oc1c(CN2CCOCC2)cc(Cl)c2cccnc12)c1cccs1	-0.39	-1.6	i	-1	-2	6
Oc1ccc2nnc3c(Br)cnn3c2c1	·	·	·	-2	·	·
COc1ccc(CN2CCC(n3nccc3NC(=O)c3cccc(F)c3)CC2)cc1O	·	·	·	8	·	·
O=S(=O)(NCC1CCCO1)c1ccc(-c2ccc(Cl)cc2)cc1 (stereo not drawn)	-0.57	-0.56	+	·	-13	10
C=CCNC(=S)Nc1sc2c(c1C(=O)OCC)CC(C)(CC)OC2 (stereo not drawn)	22*	0.29	i	7	-6	4
CSc1ccc(OC2CCCCC2NS(=O)(=O)c2ccc(Cl)cc2)cc1 (stereo not drawn)	0.17	-0.54	i	4	12	74*
Cc1ccn(C(=O)c2ccc(NC(=O)C3CC3)cc2)n1	0.055	-0.02	i	-3	6	-14
Cc1coc2c1C(=O)C(=O)c1c-2ccc2c(C)cccc12	0.15	-3.1	·	73*	1	·
Cc1cccc(NC(=O)C(=O)NNC(=O)c2ccc(C(C)(C)C)cc2)c1	·	·	·	85*	·	·
Cc1ccc2c(c1)c1c3n2CCN=C3CCC1	-0.24	0.46	i	5	-1	0
CCOC(=O)c1cnc(-c2ccccc2O)nc1Cl	-0.0074	-0.45	i	6	·	7
CC(C)C(c1nnnn1C(C)(C)C)N1CCN(c2cccc(Cl)c2)CC1 (stereo not drawn)	-0.59	-1.6	i	·	3	75*
CC12CCC(c3c(C(=O)O)nn(-c4ccc(F)cc4)c31)C2(C)C (stereo not drawn)	0.87	-0.07	i	-4	3	59*
CCOC(=O)c1oc2nc3c(cc2c1N)COC(C)(C)C3	0.31	·	+	4	0	-4
Cc1nc2cc(-c3ccccc3)sc2c(=O)n1N	0.5	-0.03	i	63*	6	50
c1ccc(N(c2ccccc2)c2nc(N3CCCC3)nc(-n3ccnc3)n2)cc1	-0.26	-0.69	i	79*	·	78*
Oc1[nH]c2ccccc2c1N=NC(=S)NCC1CCCO1 (stereo not drawn)	4.2*	-1	i	-4	3	9
CCOc1ccccc1C(=O)NC(C(=O)Nc1cccnc1)C(C)C (stereo not drawn)	1.2	0.16	i	-5	-5	-11
O=C1C(Cc2ccc3[nH]ccc3c2)NC(=S)N1c1ccccc1 (stereo not drawn)	0.34	0.3	·	9	13	·
